The nature of the series: Toxicity liver stage against HepG2, at 10uM. Format: cell-based. Details: test concentration 10 uM, cell line HepG2-A16-CD81EGFP. To be noted: human, HepG2-A16-CD81EGFP cells; read-out: INHIBITION
The essentials: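 Uninfected HepG2-A16-CD81EGFP cells, 3 × 10^3 per well, 1536-well, plated on prespotted compound at 10 μM final, parasite-free screening media added to match infected plates; puromycin 10 μM positive, DMSO 0.5% negative; run in parallel with 48 h PbLuc assay at 37 °C, 5% CO2; viability by CellTiter-Glo luminescence, normalized to controls.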
As to `Cc1cccnc1NC(=O)C1CSc2ncc(C)c(=O)n2C1` (stereo not given), the cytotoxicity at 10 µM is -1.62%.

Take `CC(C)(C)CC(=O)NCCn1ccc(-c2ccncc2)n1`: the cytotoxicity at 10 µM was -3.4%.

Regarding `O=C1NC2(CCN(C(=O)Cc3ccsc3)CC2)CC1c1ccccc1` (stereo not given), the cytotoxicity at 10 µM is -2.04%.

Consider `CN1CC(=O)N(c2cccc(F)c2)CC12CCN(Cc1ccccn1)C2` (stereo not given), for which the cytotoxicity at 10 µM was found to be 2.49%.

On to `C[C@@H]1C[C@@H]2CCN(C(=O)c3cnccn3)C[C@H]2O1`, for which the cytotoxicity at 10 µM is -10.6%.

`Cc1nc(N2CCOCC2)sc1C(=O)NCC(C)(C)N1CCCCC1`: the cytotoxicity at 10 µM was determined as 5.7%.

For the compound `Cc1nc(-c2ccc(CNS(=O)(=O)N(C)C)cc2)ccc1C(N)=O`, the cytotoxicity at 10 µM is -8.53%.

For the compound `Cc1ccc(S(=O)(=O)NCc2[nH]ncc2Br)cc1C`, the cytotoxicity at 10 µM was determined as 5.23%.

As for `CCCS(=O)(=O)CCN1CCN(C(C#N)c2ccccc2)CC1` (stereo not given), the cytotoxicity at 10 µM was -5.02%.

`Cc1ncc2c(n1)CN(Cc1nc(-c3ccsc3)oc1C)CC2`: the cytotoxicity at 10 µM came to 1.97%.

On to `CCc1ccc(O)c(C(=O)N2CCN(CC(=O)N3CCCCC3)CC2)c1`, for which the cytotoxicity at 10 µM amounted to 9.06%.

Turning to `CCN(CC1CCOC1)C(=O)NCc1ccc(-n2cncn2)nc1` (stereo not given), the cytotoxicity at 10 µM stood at 0.0529%.

With `CC(c1cccnc1)N1CCN(C(=O)NCc2cnn(C)c2)CC1` (stereo not given), the cytotoxicity at 10 µM was -2.38%.

On to `O=C(Cc1ccc2c(c1)CCO2)Nc1cccnc1-n1cncn1`, for which the cytotoxicity at 10 µM amounted to 3.94%.

In the case of `CCc1noc(CN(C)CCC(=O)Nc2ccc(Cl)cc2)n1`, the cytotoxicity at 10 µM stood at 2.78%.

Consider `O=S(=O)(CCNCc1cccc2c1OCCO2)N1CCOCC1`, for which the cytotoxicity at 10 µM is -10.9%.

Regarding `N#Cc1cc(NC(=O)c2ccccc2)ccc1N1CCC(O)CC1`, the cytotoxicity at 10 µM was -9.55%.

For `CN(CCO)c1ncc(-c2ccc(NC(=O)[C@@H]3CCCCN3)cc2)cn1`, the cytotoxicity at 10 µM was 0.609%.

As to `Cc1noc2ncnc(N3CCC(O)(Cn4ccnc4)CC3)c12`, the cytotoxicity at 10 µM came out at 0.648%.

Turning to `COCCn1ccnc1-c1[nH]cnc1C`, the cytotoxicity at 10 µM is -18.4%.

Turning to `COC(=O)NCC(=O)N(C)CC1Cc2ccccc2CN1C` (stereo not given), the cytotoxicity at 10 µM was -6.24%.

In the case of `COCCNC(=O)c1cc(S(=O)(=O)N2CCCCC2)cs1`, the cytotoxicity at 10 µM was -8.94%.

Consider `NC(=O)c1c[nH]nc1NC(=O)c1cccc(Cl)c1`, for which the cytotoxicity at 10 µM is -2.39%.

On to `c1ccc2oc(CN3CCCC3Cn3cncn3)nc2c1` (stereo not given), for which the cytotoxicity at 10 µM is -17.2%.

Turning to `c1cncc(COc2ccccc2CNC2CCc3ncnn3C2)c1` (stereo not given), the cytotoxicity at 10 µM is -3.69%.

For `Cc1cnn(CCNCc2csc(-c3ccco3)n2)c1`, the cytotoxicity at 10 µM was -5.28%.

As for `Cc1nc(CSCCC(=O)NCc2ccncc2)cs1`, the cytotoxicity at 10 µM was -15.6%.

Turning to `OC(CN1CCC(c2ccn[nH]2)CC1)c1cc(F)ccc1F` (stereo not given), the cytotoxicity at 10 µM is -12.3%.

Regarding `O=C(c1cc2c(F)cccc2[nH]1)N1CCCCC1Cn1cccn1` (stereo not given), the cytotoxicity at 10 µM is -7.95%.

Turning to `CCc1nc(C2CCCN2Cc2cnc(C)cn2)no1` (stereo not given), the cytotoxicity at 10 µM is -14.6%.

With `CC(C)C1CCCN1CCCc1nc(-c2cccs2)no1` (stereo not given), the cytotoxicity at 10 µM was -16%.

With `O=C1COc2c(cccc2C(=O)N2CCCC(n3cccn3)C2)N1` (stereo not given), the cytotoxicity at 10 µM was -13.8%.

On to `Cc1ccc(N2CCCC(NCC3=Cc4ccccc4OC3)C2)nn1` (stereo not given), for which the cytotoxicity at 10 µM is -10.2%.

Regarding `O=C(CCNC(=O)c1ccoc1)Nc1cccc(F)c1`, the cytotoxicity at 10 µM was -8.63%.

Consider `O=C(COCc1ccccc1Cl)N1CCCC(n2cccn2)C1` (stereo not given), for which the cytotoxicity at 10 µM was found to be 10%.

`O=C(CC1CC1)N[C@@H]1CN(Cc2cccnc2)C[C@@H]2CCCO[C@@H]21`: the cytotoxicity at 10 µM is -0.995%.

For the compound `c1cnc(N2CCOCC3(CCCN(CC4CCOCC4)C3)C2)nc1` (stereo not given), the cytotoxicity at 10 µM was -8.95%.

For the compound `Cn1cc(CN2C[C@@H](NC(=O)c3cscn3)[C@H]3OCCC[C@H]32)cn1`, the cytotoxicity at 10 µM was -11.7%.

Consider `COCCN1C[C@H]2[C@@H](C1)N(Cc1cnn(C)c1)CC[C@H]2OC`, for which the cytotoxicity at 10 µM turned out to be 8.47%.

As for `O=C(c1ccccc1)N1C[C@H]2CCC[C@@]2(COCc2ccncc2)C1`, the cytotoxicity at 10 µM came to 1.59%.

(Values after ChEMBL document CHEMBL4513216, “Probing the Open Global Health Chemical Diversity Library for Multistage-Active Starting Points for Next-Generation Antimalarials” (ACS Infect Dis, 2020).)
